Data on ten molecules can be found in ChEMBL document CHEMBL1165965, “Synthesis and structure-activity relationships of 1,2,3,4-tetrahydropyrido[2,3-b]pyrazines as potent and selective inhibitors of the anaplastic lymphoma kinase” (Bioorg Med Chem, 2010).

The structures appear in SMILES notation.

The target of assay [1] is Serine/threonine-protein kinase MARK1 (Homo sapiens) (UniProt Q9P0L2). In words: Inhibition of MARK1 at 1 uM. The method, boiled down:
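Kinase-panel screen using KINOMEscan technology, with 250–400 kinases per panel. Each compound was tested at a single concentration, and inhibition of each kinase was recorded. Selectivity was summarised as S(90), the fraction of kinases inhibited by more than 90%.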

The target in assay [2] is T1, Serine/threonine-protein kinase Nek2 (Homo sapiens) (UniProt P51955).
T1 sequence (whole entry): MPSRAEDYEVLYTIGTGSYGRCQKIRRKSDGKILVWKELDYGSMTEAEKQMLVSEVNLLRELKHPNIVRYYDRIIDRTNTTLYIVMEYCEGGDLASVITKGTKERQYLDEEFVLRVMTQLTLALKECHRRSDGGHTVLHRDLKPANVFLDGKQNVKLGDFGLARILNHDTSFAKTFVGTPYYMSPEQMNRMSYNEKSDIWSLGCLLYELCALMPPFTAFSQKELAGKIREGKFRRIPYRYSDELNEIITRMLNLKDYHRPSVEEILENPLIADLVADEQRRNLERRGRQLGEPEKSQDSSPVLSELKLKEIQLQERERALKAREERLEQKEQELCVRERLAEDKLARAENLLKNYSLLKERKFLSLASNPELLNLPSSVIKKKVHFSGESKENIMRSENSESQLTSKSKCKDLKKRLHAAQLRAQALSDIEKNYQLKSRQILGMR
In words: Inhibition of NEK2 at 1 uM.

In assay [3] the target is Mitogen-activated protein kinase 11 (Homo sapiens) (UniProt Q15759). Put plainly: Inhibition of p38-beta at 1 uM.
Assay [4] deals with Serine/threonine-protein kinase PAK 2 (Homo sapiens) (UniProt Q13177). Put plainly: Inhibition of PAK2 at 1 uM.
Assay [5] addresses T2, Serine/threonine-protein kinase RIO1 (Homo sapiens) (UniProt Q9BRS2).
T2 sequence (whole entry): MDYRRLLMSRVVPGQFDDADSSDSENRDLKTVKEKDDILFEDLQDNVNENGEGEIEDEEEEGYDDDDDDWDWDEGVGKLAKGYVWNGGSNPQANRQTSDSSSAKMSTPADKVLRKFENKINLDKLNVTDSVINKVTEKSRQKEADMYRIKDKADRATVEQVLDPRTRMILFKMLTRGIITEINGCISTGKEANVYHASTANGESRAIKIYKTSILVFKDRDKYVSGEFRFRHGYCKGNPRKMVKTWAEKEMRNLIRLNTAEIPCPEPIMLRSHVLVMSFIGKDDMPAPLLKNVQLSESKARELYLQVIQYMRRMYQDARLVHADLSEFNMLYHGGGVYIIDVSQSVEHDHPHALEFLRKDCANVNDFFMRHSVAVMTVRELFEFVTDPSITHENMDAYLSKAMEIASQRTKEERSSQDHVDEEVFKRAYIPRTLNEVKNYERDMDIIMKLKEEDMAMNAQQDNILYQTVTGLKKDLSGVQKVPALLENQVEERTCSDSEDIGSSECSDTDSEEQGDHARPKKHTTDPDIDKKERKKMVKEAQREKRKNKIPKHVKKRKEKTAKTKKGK
Put plainly: Inhibition of RIOK1 at 1 uM.

The target in assay [6] is T3, Receptor-interacting serine/threonine-protein kinase 1 (Homo sapiens) (UniProt Q13546).
T3 sequence (whole entry): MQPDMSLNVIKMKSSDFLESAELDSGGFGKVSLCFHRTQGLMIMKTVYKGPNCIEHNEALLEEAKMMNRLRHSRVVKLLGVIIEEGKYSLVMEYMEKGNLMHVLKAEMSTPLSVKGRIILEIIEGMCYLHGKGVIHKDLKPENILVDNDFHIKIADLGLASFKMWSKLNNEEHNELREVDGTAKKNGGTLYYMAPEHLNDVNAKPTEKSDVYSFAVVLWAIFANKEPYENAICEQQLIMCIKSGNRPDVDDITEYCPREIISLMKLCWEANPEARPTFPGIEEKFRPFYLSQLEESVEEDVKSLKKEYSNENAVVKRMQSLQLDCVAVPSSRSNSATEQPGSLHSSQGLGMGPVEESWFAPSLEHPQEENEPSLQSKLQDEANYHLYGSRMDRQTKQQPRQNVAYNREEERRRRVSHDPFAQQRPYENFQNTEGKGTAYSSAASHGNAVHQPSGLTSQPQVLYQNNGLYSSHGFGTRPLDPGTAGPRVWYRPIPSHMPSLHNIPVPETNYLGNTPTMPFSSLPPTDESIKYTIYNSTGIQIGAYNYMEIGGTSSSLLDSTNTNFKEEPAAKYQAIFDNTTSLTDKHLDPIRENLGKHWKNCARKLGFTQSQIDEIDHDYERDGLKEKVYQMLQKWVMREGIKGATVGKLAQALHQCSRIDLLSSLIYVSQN
In words: Inhibition of RIPK1 at 1 uM.

Assay [7] is described as follows: Inhibition of FLT3 ITD mutant at 1 uM. Put shortly: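 Single-concentration screen on the Ambit KINOMEscan platform, run against a panel of 250–400 kinases. Per-kinase inhibition was also summarized as S(90), the fraction of kinases inhibited by more than 90%.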
Assay [8] concerns the target Interleukin-1 receptor-associated kinase 1 (Homo sapiens) (UniProt P51617). Put plainly: Inhibition of IRAK1 at 1 uM.
The test system of assay [9] is Phosphatidylinositol 4,5-bisphosphate 3-kinase catalytic subunit alpha isoform (Homo sapiens), P42336 [E545A]. Put plainly: Inhibition of PIK3CA E545A mutant at 1 uM.
In assay [10] the target is Serine/threonine-protein kinase/endoribonuclease IRE1 (Homo sapiens) (UniProt O75460). Put plainly: Inhibition of ERN1 at 1 uM.
Serine/threonine-protein kinase/endoribonuclease IRE1 (Homo sapiens), sequence (O75460 19-977 limits assumed): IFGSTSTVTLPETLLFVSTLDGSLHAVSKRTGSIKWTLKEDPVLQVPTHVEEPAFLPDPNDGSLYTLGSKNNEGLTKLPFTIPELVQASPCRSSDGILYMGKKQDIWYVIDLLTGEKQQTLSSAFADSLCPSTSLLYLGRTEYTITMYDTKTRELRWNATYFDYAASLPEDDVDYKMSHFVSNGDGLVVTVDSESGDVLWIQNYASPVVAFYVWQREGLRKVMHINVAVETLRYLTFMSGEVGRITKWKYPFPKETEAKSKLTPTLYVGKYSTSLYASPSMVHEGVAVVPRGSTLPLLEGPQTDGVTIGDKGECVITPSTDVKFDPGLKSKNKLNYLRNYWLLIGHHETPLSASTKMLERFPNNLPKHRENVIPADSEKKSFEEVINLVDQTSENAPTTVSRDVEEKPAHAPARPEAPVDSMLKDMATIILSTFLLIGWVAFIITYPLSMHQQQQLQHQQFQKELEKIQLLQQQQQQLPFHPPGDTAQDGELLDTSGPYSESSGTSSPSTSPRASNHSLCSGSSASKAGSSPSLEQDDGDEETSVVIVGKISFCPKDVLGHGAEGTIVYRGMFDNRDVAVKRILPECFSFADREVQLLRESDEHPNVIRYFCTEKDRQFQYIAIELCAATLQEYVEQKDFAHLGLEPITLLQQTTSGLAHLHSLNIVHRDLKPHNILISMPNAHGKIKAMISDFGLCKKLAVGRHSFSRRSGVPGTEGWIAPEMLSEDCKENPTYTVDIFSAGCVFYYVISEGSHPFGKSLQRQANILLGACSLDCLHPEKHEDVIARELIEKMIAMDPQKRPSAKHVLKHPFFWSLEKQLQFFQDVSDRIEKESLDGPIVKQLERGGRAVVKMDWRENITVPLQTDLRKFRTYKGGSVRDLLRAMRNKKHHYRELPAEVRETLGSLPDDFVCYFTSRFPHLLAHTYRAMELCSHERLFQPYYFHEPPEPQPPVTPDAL

Serine/threonine-protein kinase PAK 2 (Homo sapiens), sequence (Q13177 whole entry): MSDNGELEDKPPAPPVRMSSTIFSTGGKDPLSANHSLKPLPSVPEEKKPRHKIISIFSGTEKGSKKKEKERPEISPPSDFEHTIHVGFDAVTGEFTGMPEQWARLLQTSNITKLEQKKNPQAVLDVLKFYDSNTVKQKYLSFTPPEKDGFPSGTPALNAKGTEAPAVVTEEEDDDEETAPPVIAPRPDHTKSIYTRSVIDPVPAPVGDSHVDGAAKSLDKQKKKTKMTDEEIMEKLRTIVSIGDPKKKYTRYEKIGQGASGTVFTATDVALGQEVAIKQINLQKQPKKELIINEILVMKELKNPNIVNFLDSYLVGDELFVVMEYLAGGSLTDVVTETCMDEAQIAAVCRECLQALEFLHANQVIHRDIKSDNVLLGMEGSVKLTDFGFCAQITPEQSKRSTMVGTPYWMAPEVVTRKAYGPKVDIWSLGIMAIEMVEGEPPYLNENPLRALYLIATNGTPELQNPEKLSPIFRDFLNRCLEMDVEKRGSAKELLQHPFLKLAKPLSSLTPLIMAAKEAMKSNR
Serine/threonine-protein kinase MARK1 (Homo sapiens), sequence (Q9P0L2 whole entry, looked up): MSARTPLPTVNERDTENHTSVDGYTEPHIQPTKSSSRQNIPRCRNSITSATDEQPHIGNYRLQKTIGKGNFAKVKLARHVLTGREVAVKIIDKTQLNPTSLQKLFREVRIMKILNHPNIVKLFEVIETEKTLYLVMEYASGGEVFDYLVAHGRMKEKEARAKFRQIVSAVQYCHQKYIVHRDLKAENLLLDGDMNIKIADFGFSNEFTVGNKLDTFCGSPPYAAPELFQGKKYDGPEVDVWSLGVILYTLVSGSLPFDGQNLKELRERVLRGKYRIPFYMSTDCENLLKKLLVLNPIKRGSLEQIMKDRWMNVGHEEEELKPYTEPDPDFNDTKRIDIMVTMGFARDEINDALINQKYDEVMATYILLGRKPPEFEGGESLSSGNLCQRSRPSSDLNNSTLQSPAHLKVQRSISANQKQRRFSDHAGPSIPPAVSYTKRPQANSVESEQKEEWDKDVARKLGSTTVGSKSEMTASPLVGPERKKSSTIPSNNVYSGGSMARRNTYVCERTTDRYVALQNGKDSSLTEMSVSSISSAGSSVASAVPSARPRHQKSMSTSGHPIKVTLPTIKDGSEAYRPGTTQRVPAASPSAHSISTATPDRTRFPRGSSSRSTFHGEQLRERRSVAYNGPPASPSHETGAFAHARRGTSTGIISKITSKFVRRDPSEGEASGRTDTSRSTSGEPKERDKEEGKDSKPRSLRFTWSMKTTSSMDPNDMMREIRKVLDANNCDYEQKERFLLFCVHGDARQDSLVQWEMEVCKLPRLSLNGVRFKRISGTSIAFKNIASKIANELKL
Mitogen-activated protein kinase 11 (Homo sapiens), sequence (Q15759 whole entry): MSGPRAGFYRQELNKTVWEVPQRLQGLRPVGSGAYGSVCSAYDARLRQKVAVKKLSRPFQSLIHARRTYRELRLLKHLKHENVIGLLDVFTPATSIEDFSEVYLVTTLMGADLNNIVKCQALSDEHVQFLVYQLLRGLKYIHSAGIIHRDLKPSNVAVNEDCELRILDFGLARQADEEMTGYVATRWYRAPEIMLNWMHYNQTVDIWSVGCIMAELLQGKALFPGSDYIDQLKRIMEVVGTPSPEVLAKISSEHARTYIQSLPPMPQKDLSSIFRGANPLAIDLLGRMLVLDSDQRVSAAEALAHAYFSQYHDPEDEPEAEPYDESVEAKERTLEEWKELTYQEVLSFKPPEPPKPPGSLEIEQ
Interleukin-1 receptor-associated kinase 1 (Homo sapiens), sequence (P51617 whole entry, looked up, canonical isoform): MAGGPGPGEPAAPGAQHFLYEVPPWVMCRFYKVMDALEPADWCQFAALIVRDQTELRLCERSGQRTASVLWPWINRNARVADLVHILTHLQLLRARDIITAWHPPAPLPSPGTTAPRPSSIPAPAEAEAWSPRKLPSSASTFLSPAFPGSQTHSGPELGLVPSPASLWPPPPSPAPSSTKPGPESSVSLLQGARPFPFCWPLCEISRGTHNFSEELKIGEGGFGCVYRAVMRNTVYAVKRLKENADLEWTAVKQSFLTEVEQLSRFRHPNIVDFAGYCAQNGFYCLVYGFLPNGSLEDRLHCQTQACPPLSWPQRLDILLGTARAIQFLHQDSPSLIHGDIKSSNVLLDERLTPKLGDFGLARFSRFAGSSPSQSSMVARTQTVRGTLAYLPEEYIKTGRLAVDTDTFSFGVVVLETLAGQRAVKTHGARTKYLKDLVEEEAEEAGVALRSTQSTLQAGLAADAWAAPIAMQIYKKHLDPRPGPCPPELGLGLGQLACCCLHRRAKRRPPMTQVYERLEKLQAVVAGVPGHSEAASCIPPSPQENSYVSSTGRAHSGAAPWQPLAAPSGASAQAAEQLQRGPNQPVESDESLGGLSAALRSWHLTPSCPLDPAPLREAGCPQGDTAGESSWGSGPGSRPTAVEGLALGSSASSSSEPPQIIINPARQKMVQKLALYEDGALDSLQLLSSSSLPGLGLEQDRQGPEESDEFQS
Phosphatidylinositol 4,5-bisphosphate 3-kinase catalytic subunit alpha isoform (Homo sapiens), P42336 [E545A], sequence (P42336 whole entry E545A, canonical isoform): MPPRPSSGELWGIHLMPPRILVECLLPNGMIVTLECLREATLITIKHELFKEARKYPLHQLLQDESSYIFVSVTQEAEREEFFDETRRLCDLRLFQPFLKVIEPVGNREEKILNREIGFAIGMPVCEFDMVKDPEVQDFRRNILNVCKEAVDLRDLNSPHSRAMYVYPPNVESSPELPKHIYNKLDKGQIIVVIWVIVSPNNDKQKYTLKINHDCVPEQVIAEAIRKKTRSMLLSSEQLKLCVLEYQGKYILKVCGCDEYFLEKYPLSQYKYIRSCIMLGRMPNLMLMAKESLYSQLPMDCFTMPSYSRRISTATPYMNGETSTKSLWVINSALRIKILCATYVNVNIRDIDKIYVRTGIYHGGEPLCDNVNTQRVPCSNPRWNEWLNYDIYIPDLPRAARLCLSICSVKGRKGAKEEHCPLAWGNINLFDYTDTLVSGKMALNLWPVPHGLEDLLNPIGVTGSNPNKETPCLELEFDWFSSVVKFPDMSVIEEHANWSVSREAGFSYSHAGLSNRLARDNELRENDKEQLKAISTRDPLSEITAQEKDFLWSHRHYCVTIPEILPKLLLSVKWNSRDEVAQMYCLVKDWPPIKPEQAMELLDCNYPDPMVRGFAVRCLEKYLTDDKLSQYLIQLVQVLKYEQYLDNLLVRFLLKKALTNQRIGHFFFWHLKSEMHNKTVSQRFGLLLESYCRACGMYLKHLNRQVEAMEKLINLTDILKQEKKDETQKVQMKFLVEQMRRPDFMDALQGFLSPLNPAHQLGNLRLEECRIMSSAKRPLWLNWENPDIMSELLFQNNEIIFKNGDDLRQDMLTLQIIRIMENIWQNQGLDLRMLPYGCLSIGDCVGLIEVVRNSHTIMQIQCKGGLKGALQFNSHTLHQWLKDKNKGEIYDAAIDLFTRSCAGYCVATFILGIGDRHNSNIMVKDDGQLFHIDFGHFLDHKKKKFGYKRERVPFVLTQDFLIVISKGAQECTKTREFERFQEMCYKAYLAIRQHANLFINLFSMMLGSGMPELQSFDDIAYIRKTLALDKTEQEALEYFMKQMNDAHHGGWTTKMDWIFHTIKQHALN

As for `O=C(c1ccc(-c2cnc3c(c2)N(Cc2cc(Cl)ccc2C(F)(F)F)CCN3)cc1)N1CCCCC1`, the inhibition in assay [1], in assay [2], in [3], in [4], in [5] and in assay [6] was < 50% throughout. Also, the inhibition in assay [7] was < 50%.
For the molecule `CN1CCN(c2ccc(-c3cnc4c(c3)N(Cc3c(F)ccc(F)c3Cl)CCN4)cn2)CC1`, the inhibition in assay [8], in assay [1], in assay [2], in assay [3], in assay [4] and in assay [9] was < 50% each time. Also, the inhibition in assay [5], in assay [6], in assay [10] and in [7] was < 50% in each case.
Consider `COC1CCN(C(=O)c2ccc(-c3cnc4c(c3)N(Cc3cc(Cl)ccc3C(F)(F)F)CCN4)cc2)CC1`, for which the inhibition in assay [1], in [2], in assay [3], in assay [4], in [5] and in assay [6] was < 50% throughout. The inhibition in assay [7] is < 50%.
With `O=C(O)c1ccc(-c2cnc3c(c2)N(Cc2cc(Cl)ccc2C(F)(F)F)CCN3)cc1`, the inhibition in [1], in assay [2], in assay [3], in assay [4], in [5] and in assay [6] was < 50% each time. For the same molecule, the inhibition in assay [7] is < 50%.
As to `FC(F)(F)c1ccc(Cl)cc1CN1CCNc2ncc(-c3ccnc(N4CCNCC4)c3)cc21`, the inhibition in [8], in assay [1], in [2], in assay [3], in [4] and in assay [9] was < 50% each time. Also, the inhibition in assay [5] is < 50%; in assay [6], < 50%; in assay [10], < 50%; in assay [7], 74%.
Take `CN1CCN(c2ccc(-c3cnc4c(c3)N(Cc3cc(Cl)ccc3Cl)CCN4)cn2)CC1`: the inhibition in assay [8], in [1], in [2], in assay [3], in assay [4] and in assay [9] was < 50% each time. In addition, the inhibition in [5], in assay [6], in assay [10] and in assay [7] was < 50% in each case.
Take `O=C(c1ccc(-c2cnc3c(c2)N(Cc2cc(Cl)ccc2C(F)(F)F)CCN3)cc1)N1CCC(N2CCCC2)CC1`: the inhibition in [1], in assay [2], in assay [3], in assay [4], in assay [5] and in assay [6] was < 50% in each case. For the same molecule, the inhibition in assay [7] is < 50%.
As for `CN1CCN(c2ccc(-c3cnc4c(c3)N(Cc3cc(Cl)ccc3C(F)(F)F)CCN4)cn2)CC1`, the inhibition in assay [8], in [1], in [2], in assay [3], in assay [4] and in [9] was < 50% in each case. The inhibition is < 50% in assay [5], < 50% in assay [6], < 50% in assay [10] and 90% in [7].
With `CC(=O)N1CCN(c2cc(-c3cnc4c(c3)N(Cc3cc(Cl)ccc3C(F)(F)F)CCN4)ccn2)CC1`, the inhibition in [8], in assay [1], in assay [2], in [3], in [4] and in [9] was < 50% in each case. The inhibition in assay [5], in assay [6], in [10] and in assay [7] was < 50% throughout.
With `CN1CCN(c2ccc(-c3cnc4c(c3)N(Cc3cc(F)ccc3F)CCN4)cn2)CC1`, the inhibition in assay [8], in [1], in assay [2], in assay [3], in assay [4] and in assay [9] was < 50% each time. For the same molecule, the inhibition in [5], in assay [6], in assay [10] and in assay [7] was < 50% throughout.
